# Key:
# [1] = system: intracellular cGMP levels in colon tumor cells; settings: cited from earlier work
# [2] = system: cGMP PDE in HT-29 human colon tumor cell lysates; assay: cGMP PDE scintillation proximity assay in HT-29 lysate; format: biochemical; settings: HT-29 cell lysates; for effect on cGMP PDE activity: NSAID panel; for IC50: read-out: IC50 cGMP PDE, scintillation proximity assay
# Outline: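 The reaction was stopped with scintillation proximity beads that bind the labeled product, then counted.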
# [3] = system: HT-29, SW480, and HCT116 human colon cancer cell lines; assay: Cell Titer Glo growth assay, colon tumor cell lines; format: cell-based; settings: for HT-29 growth inhibition: NSAID panel; for IC50: Homo sapiens, 72 h, read-out: growth inhibition IC50, range over cell lines; for effect on colon tumor cell growth: PDE isozyme specific inhibitors
# [4] = system: cAMP hydrolysis in HT-29 cell lysate; assay: IMAP fluorescence polarization PDE assay, cAMP hydrolysis in HT-29 lysate; format: biochemical, human
# [5] = system: cGMP PDE activity in lysates from HT-29 tumors established in athymic mice; assay: cGMP PDE in HT-29 tumor homogenates versus normal rat colonic mucosa; format: biochemical, human; settings: HT-29 tumor lysate vs normal rat colonic mucosa lysate
# [6] = system: Tcf/Lef-mediated transcription in HT-29, HCT-116, and SW480 colon cancer cells; assay: TOPFlash luciferase reporter assay; format: cell-based, human; settings: HT-29, HCT-116, SW480, 24 hours
# Outline: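 Cells were transiently co-transfected with the TOPFlash luciferase construct and a β-galactosidase expression vector, then treated for 24 h. After lysis, luciferase and β-galactosidase activities were measured, and luciferase was normalized to β-galactosidase.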
# [7] = system: cyclinD1 and survivin expression in SW480 cells; assay: Western blot of cyclin D1 and survivin; format: cell-based, human; settings: time-dependent
# Outline: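 SW480 lysate (ice-cold Tris-acetate/Triton X-100/NaF buffer, pH 7.4, cleared at 10,000g, 4°C) was loaded at 30 μg protein per lane. Proteins were separated by 12% SDS-PAGE and transferred to nitrocellulose, blocked with 5% BSA in TBS/0.05% Tween-20, and probed for cyclin D1 and survivin, with β-actin as loading control.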
# [8] = Plasma levels of sulindac and metabolites; format: in vivo; settings: for concentration at 6 h: mouse, plasma, po, 50 mg/kg
# HT-29 cells = assay: 3H-thymidine incorporation proliferation assay; format: cell-based, human; settings: read-out: IC50 Proliferation, 72 hours, tritiated thymidine assay
# Outline: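 HT-29 cells (>95% viable by trypan blue) were treated for 72 h in total. 1 μCi ³H-thymidine was added at 56 h and incubation continued 16 h at 37°C. DNA was harvested onto filters and uptake counted by scintillation.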
# cGMP PDE in FHC lysates = assay: IMAP fluorescence polarization PDE assay, cGMP hydrolysis in FHC lysate; format: biochemical, human; settings: FHC lysate compared with HT-29 lysate
# Outline: (§1)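 HT-29 or FHC cells were lysed in ice-cold 20 mM Tris-acetate, 5 mM Mg acetate, 1 mM EGTA, 0.8% Triton X-100, 50 mM NaF, protease inhibitors, pH 7.4. Lysates were cleared at 10,000g, 10 min, 4°C, and protein measured by BCA. PDE activity was read by IMAP fluorescence polarization, with Fl-cAMP and TAMRA-cGMP as substrates so cAMP and cGMP hydrolysis were measured together.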
# recombinant PDE2 = recombinant PDE2 (Homo sapiens, UniProt O00408); assay: Recombinant PDE2 inhibition; format: biochemical; settings: recombinant isozyme, cAMP as substrate; data not shown
# recombinant PDE3 = assay: Recombinant PDE3 inhibition; format: biochemical; settings: recombinant isozyme, cAMP as substrate; data not shown
# [9] = system: cGMP hydrolysis in HT-29 cell lysate; assay: IMAP fluorescence polarization PDE assay, cGMP hydrolysis in HT-29 lysate; format: biochemical, human; settings: HT-29 cell lysates; concentration not given
# Outline: as §1
# Purified ovine COX-1 = biological target: T1, Purified ovine COX-1 (Ovis aries, UniProt P05979); assay: COX-1 inhibition, purified enzyme; format: biochemical; settings: read-out: IC50 COX-1
# T1 sequence (P05979 25-600): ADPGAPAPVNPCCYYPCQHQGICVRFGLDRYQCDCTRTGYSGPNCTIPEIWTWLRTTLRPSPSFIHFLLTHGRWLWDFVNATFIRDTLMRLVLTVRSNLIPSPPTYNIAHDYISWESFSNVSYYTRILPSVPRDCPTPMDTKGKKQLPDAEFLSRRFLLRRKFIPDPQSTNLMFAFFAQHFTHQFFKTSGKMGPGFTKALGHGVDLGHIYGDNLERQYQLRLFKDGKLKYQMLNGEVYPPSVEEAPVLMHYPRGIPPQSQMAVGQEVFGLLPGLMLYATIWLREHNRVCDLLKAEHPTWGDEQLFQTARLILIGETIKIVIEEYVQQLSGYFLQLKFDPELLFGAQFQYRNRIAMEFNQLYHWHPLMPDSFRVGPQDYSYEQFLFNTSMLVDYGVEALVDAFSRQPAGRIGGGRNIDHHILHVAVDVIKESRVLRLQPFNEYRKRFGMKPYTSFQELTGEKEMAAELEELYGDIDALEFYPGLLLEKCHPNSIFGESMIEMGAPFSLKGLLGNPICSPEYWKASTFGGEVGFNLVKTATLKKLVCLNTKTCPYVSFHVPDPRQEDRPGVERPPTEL
# Purified ovine COX-2 = biological target: T2, Purified ovine COX-2 (Ovis aries, UniProt P79208); assay: COX-2 inhibition, purified enzyme; format: biochemical; settings: read-out: IC50 COX-2
# T2 sequence (P79208 17-603): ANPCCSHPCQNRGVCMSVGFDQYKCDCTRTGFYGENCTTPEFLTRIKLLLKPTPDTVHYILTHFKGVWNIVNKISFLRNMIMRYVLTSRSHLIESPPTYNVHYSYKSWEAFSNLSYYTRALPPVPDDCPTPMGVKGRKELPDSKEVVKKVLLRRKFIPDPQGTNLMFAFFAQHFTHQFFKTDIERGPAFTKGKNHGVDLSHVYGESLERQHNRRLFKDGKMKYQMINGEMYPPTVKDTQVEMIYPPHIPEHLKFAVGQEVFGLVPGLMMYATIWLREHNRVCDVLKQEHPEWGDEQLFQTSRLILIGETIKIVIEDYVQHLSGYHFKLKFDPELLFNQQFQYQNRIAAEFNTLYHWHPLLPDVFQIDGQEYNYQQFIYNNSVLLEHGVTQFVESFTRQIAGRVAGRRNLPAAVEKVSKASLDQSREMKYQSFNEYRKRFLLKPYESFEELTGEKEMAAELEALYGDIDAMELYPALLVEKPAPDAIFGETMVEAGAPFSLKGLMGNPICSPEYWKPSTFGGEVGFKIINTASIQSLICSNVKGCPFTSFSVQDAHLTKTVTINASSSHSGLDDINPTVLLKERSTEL
# Tolerance study = format: in vivo; settings: daily oral gavage for 20 days; no deaths or significant weight loss
# [10] = system: human HT-29 colon tumor xenograft; assay: HT-29 colon tumor xenograft efficacy; format: in vivo, male NCr-nu/nu athymic mice; settings: 50 mg/kg once daily oral gavage
# Outline: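 Male NCr-nu/nu mice, 5–6 weeks old, were implanted subcutaneously with HT-29 tumor fragments; 10 mice per group, vehicle-treated control. Dosing started at tumor size 75–200 mg: 50 mg/kg oral gavage once daily for 40 days, as a suspension in 0.5% CMC, 0.25% Tween 80 in water. Tumor dimensions and body weight were measured twice weekly; mortality checked daily.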
# recombinant PDE2, sequence (O00408 whole entry): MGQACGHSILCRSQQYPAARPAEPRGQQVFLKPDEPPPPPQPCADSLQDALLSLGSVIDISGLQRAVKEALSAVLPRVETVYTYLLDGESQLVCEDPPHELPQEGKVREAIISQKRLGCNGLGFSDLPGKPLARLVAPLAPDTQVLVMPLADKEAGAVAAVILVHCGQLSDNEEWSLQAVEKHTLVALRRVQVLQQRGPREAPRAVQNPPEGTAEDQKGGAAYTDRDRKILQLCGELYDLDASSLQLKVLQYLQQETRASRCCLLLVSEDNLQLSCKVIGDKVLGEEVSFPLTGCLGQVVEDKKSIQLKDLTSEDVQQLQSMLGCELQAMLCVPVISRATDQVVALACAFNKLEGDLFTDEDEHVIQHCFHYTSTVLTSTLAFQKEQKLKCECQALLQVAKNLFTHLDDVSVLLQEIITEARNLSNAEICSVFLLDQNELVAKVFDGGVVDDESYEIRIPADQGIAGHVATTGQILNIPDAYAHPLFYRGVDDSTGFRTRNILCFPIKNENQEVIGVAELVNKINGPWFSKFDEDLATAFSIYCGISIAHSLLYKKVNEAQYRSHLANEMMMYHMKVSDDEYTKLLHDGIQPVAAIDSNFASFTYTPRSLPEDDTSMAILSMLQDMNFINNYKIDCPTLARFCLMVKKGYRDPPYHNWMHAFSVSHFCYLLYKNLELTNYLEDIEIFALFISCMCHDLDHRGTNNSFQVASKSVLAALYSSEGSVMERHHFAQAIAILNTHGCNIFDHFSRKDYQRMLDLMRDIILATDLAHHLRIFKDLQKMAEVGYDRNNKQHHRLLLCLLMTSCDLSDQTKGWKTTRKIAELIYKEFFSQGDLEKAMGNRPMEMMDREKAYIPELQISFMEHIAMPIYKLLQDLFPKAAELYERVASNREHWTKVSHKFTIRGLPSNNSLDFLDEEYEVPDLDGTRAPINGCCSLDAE
smiles,measurement,setting,value
O=C(O)C1CCN(c2nc(NCc3ccc4c(c3)OCO4)c3cc(Cl)ccc3n2)CC1 [E4021],increase in intracellular cGMP levels,[1],unable to induce a significant increase
CN1C(C(=O)Nc2ccccn2)=C(O)c2ccccc2S1(=O)=O [piroxicam],effect on cGMP PDE activity,[2],did not affect cGMP PDE activity
same,HT-29 growth inhibition,[3],low potency
"Clc1cccc(Nc2nnc(-c3ccccc3)c3ccccc23)c1 [MY5445, 1-(3-chloroanilino)-4-phenylphthalazine]",IC50,[3],8 to 18 µM
same,effect on cAMP hydrolysis,[4],without substantially affecting cAMP hydrolysis
same,fold greater potency for tumor cGMP PDE compared to normal tissue,[5],more than 10 fold
same,Tcf/Lef-mediated transcription,[6],significant reduction
same,expression of cyclinD1 and survivin,[7],significant reduction
"CC1=C(CC(=O)O)c2cc(F)ccc2/C1=C\c1ccc(S(C)(=O)=O)cc1 [Sulindac sulfone, sulindac sulfone]",IC50,[2],95.9 µM
same,concentration at 6 h,[8],8.9 ± 1.2 µM
Cc1ccc(-c2cc(C(F)(F)F)nn2-c2ccc(S(N)(=O)=O)cc2)cc1 [celecoxib],effect on cGMP PDE activity,[2],inhibited cGMP PDE
same,HT-29 growth inhibition,[3],did inhibit tumor cell growth
"CSc1ccc(/C=C2/C(C)=C(CC(=O)O)c3cc(F)ccc32)cc1 [Sulindac sulfide, sulindac sulfide]",IC50,[2],19.7 µM
same,IC50,HT-29 cells,33.9 µM
same,IC50,[3],73 to 85 µM
same,effect on cAMP hydrolysis,[4],appreciably higher concentrations were necessary
same,cGMP PDE inhibition in FHC lysate,cGMP PDE in FHC lysates,reduced sensitivity
same,cAMP hydrolysis by PDE2,recombinant PDE2,did not significantly inhibit
same,cAMP hydrolysis by PDE3,recombinant PDE3,did not significantly inhibit
same,Tcf/Lef-mediated transcription,[6],significant reduction
same,expression of cyclinD1 and survivin,[7],significant reduction
same,concentration at 6 h,[8],36.7 ± 10.2 µM
CN1CC(=O)N2[C@H](c3ccc4c(c3)OCO4)c3[nH]c4ccccc4c3C[C@@H]2C1=O [tadalafil],effect on colon tumor cell growth,"[3]; HT-29, SW480, HCT116",did not affect colon tumor cell growth
CCCCC1C(=O)N(c2ccccc2)N(c2ccccc2)C1=O [phenylbutazone],effect on cGMP PDE activity,[2],did not affect cGMP PDE activity
same,HT-29 growth inhibition,[3],low potency
"CS(=O)(=O)c1ccc(C2=C(c3ccccc3)C(=O)OC2)cc1 [Rofecoxib, rofecoxib]",IC50,[2],> 300 µM
CC(=O)Oc1ccccc1C(=O)O [aspirin],effect on cGMP PDE activity,[2],did not affect cGMP PDE activity
same,HT-29 growth inhibition,[3],low potency
CCCc1nn(C)c2c(=O)[nH]c(-c3cc(S(=O)(=O)N4CCN(C)CC4)ccc3OCC)nc12 [sildenafil],effect on colon tumor cell growth,"[3]; HT-29, SW480, HCT116",did not affect colon tumor cell growth
same,inhibition of cGMP PDE activity in HT-29 lysate,[9],42%
C=C[C@@]1(C)CC(=O)[C@]2(O)[C@@]3(C)[C@@H](O)CCC(C)(C)[C@@H]3[C@H](O)[C@H](OC(C)=O)[C@@]2(C)O1 [forskolin],effect on growth,"[3]; HT-29, SW480, HCT116, 72 hours, concentrations up to 100 μM",did not significantly affect growth
Cc1[nH]c(=O)c(C#N)cc1-c1ccncc1 [milrinone],effect on colon tumor cell growth,"[3]; HT-29, SW480, HCT116",only MY5445 was found to inhibit colon tumor cell growth
same,inhibition of cGMP PDE activity in HT-29 lysate,[9],31%
CCCCCC[C@@H]([C@@H](C)O)n1cnc2c(N)ncnc21 (racemic) [EHNA],effect on colon tumor cell growth,"[3]; HT-29, SW480, HCT116",only MY5445 was found to inhibit colon tumor cell growth
same,inhibition of cGMP PDE activity in HT-29 lysate,[9],less than 12%
"CC1=C(CC(=O)O)c2cc(F)ccc2/C1=C\c1ccc([S+](C)[O-])cc1 (stereo not shown) [Sulindac sulfoxide, sulindac]",IC50,Purified ovine COX-1,> 300 µM
same,IC50,Purified ovine COX-2,> 300 µM
same,IC50,[2],120 µM
same,IC50,HT-29 cells,224 µM
same,maximum tolerated dosage,Tolerance study,approximately 50 mg/kg
same,reduction of tumor growth,"[10]; end of treatment, vs vehicle",approximately 55%
same,effect on body weight,[10]; not shown,without affecting body weight
same,plasma level,[8]; 6 hours following a single oral dose of sulindac at 50 mg/kg,23.1 ± 5.5 µM
CCOC(=O)C1=C[C@]2(CC)CCCN3CCc4c(n1c1ccccc41)[C@@H]32 [vinpocetine],effect on colon tumor cell growth,"[3]; HT-29, SW480, HCT116",only MY5445 was found to inhibit colon tumor cell growth
"COc1ccc2c(c1)c(CC(=O)O)c(C)n2C(=O)c1ccc(Cl)cc1 [Indomethacin, indomethacin]",IC50,[2],24 µM
COc1ccc(C2CNC(=O)C2)cc1OC1CCCC1 (stereo not shown) [rolipram],effect on colon tumor cell growth,"[3]; HT-29, SW480, HCT116",only MY5445 was found to inhibit colon tumor cell growth
